# Rows were chosen to be rich in hits. Some 2.3% of all compounds tested hit in one or more screens of this group.
# TRPC6 inh: mouse TRPC6 channel inhibitors, primary screen, cell-based, HEK293, membrane potential dye; ACh-evoked depolarization; hits give low values; 1.1% of 310,000 active; B-score at 10 µM; Short transient receptor potential channel 6 (Mus musculus), Q61143; AID 2553, 2010;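 active = B-score under library mean minus 3 SD, initial fluorescence not abnormally high, positive integrated signal ratio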;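 also: B-score derived from integrated fluorescence ratio over the kinetic read; more negative B-score means stronger inhibition of depolarization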
# Target sequence (Q61143 whole entry, looked up): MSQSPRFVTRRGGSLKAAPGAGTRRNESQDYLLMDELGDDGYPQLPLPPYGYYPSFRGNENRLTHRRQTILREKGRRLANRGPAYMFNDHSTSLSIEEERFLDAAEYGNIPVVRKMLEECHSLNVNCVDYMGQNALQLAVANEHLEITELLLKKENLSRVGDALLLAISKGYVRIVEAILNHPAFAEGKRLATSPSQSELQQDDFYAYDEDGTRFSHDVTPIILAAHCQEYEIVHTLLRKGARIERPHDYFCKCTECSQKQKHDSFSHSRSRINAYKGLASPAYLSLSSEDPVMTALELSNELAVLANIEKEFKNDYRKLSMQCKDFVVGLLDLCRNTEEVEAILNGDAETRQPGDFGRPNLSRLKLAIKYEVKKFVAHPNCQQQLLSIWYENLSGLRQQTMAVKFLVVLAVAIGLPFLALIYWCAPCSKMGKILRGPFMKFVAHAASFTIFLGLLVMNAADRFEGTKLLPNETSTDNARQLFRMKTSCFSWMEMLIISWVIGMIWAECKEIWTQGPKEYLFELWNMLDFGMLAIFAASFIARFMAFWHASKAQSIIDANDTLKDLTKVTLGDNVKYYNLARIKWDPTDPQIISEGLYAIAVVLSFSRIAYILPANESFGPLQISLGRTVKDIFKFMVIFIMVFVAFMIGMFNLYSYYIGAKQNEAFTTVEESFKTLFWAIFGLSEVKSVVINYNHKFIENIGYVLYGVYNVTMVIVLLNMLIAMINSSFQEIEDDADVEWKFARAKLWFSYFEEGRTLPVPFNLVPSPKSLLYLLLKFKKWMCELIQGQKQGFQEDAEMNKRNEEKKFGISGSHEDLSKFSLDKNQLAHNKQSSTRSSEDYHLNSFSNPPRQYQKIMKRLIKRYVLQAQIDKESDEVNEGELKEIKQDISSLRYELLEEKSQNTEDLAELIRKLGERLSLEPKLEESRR
# TRPC6 activator: mouse TRPC6 channel activators, primary screen, cell-based, HEK293, membrane potential dye; Short transient receptor potential channel 6 (Mus musculus), Q61143; HEK293-TRPC6 membrane potential dye fluorescence; hits give high values; B-score at 10 µM; 0.13% of 310,000 active;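 active = B-score of the integrated fluorescence ratio above library mean plus 3 SD, and starting fluorescence ratio within library mean plus 5 SD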;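 also: higher score means more depolarization so channel activation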
# TRPC4 PAM: positive allosteric modulators of TRPC4, primary screen, cell-based, mouse TRPC4beta, HEK293 mu-opioid, Fluo-4 calcium | Short transient receptor potential channel 4 (Mus musculus), Q9QUQ5 | DAMGO EC20, Fluo-4 Ca2+ flux; hits give high values | B-score at 10 µM | 0.42% of 310,000 active;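 active = B-score of calcium response area above 5 SD of library B-scores, with initial fluorescence ratio within 5 SD of library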;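 also: B-score of integrated fluorescence ratio over time as area under calcium response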
# TRPC4 act: activators of mouse TRPC4 channel, primary screen, Fluo4 calcium, HEK293 TRPC4beta/mu-opioid cells; AID 2237, 2010; Short transient receptor potential channel 4 (Mus musculus), Q9QUQ5; 0.49% of 310,000 active; B-score at 10 µM; Fluo4 calcium fluorescence; hits give high values;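 active = B-score above 5 SD of library B-scores, and initial fluorescence ratio not above library mean plus 5 SD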;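 also: positive B-score marks a calcium rise read as TRPC4 activation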
#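 System: HEK293 cells stably co-expressing mouse TRPC4beta and mu-opioid receptor; Schedule: Fluo4 dye loading 45 min at room temperature, 110 s recording; Detection: Fluo4 fluorescence, kinetic; Evaluation: B-scored integrated calcium fluorescence ratio; Controls: buffer (low) and maximal DAMGO (high).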
# TRPC4 inh: inhibitors of mouse TRPC4 channel, primary screen, Fluo4 calcium, HEK293 TRPC4beta/mu-opioid cells; Short transient receptor potential channel 4 (Mus musculus), Q9QUQ5; 0.39% of 300,000 active; B-score at 10 µM; DAMGO-evoked Fluo4 calcium flux; hits give low values;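 active = B-score over 3 SD under the library average, no early fluorescence shift, positive overall ratio signal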
#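 test system = HEK293 cells with stable TRPC4beta plus mu-opioid receptor expression | detection = Fluo4 Ca2+ flux fluorescence | read-out = integrated fluorescence ratio relative to baseline, converted to per-well B score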
# Starred values were filed as active, the others as inactive; i = inactive.
SMILES,TRPC6 inh,TRPC6 activator,TRPC4 PAM,TRPC4 act,TRPC4 inh
O=C(c1cccc(NS(=O)(=O)c2ccc(F)c(F)c2)c1)N1CCN(Cc2ccccc2)CC1,i,i,i,81*,i
COc1ccccc1Nc1c2c(nc3ccccc13)CCC2,i,i,i,i,i
Cc1cccc(C)c1OCCCN1CCCC1,i,i,14*,i,i
Clc1ccc2c(N3CCOCC3)ccnc2c1,i,i,i,i,i
O=C(Nc1ccccc1N1CCN(C(=O)c2ccccc2)CC1)c1ccc(Br)o1,i,i,i,i,-7*
CCCn1c(NC(=O)c2cccc(S(=O)(=O)N3CCCC3)c2)nc2ccccc21,i,i,43*,i,-6*
Cc1cc(-c2ccc(C)c(S(=O)(=O)NCCCN3CCCCCC3)c2)on1,i,i,10*,i,i
CSc1ccc2nnc(-c3cccc(F)c3)n2n1,i,i,21*,i,i
CCN1CCN(c2ncc(C(=O)Nc3cc(Cl)c(OC)cc3OC)c3ccccc23)CC1,i,i,i,61*,i
CCn1c(C(C)NC(=O)c2cccs2)n[nH]c1=S (centres undefined),i,i,i,i,i
COc1ccc(C(CNC(=O)c2cccc(S(=O)(=O)Nc3ccc(C)cc3)c2)N2CCCCC2)cc1 (centres undefined),i,i,i,i,i
CN(C)CCN(C(=O)c1ccc(Br)s1)c1nc2cc3c(cc2s1)OCCO3,i,i,i,i,i
CC(C)Cc1nc(N2CCN(C(=O)C(C)C)CC2)c(C#N)c2c1CCC2,i,i,25*,i,i
O=c1oc2ccccc2c(O)c1/C=N/c1ncccn1,i,i,i,i,i
CC/C(CC(C)(C)c1ccccc1)=N\O,i,i,i,i,i
COc1ccc(-c2[nH]c3ccccc3c2SCCNC(=O)c2ccccc2)cc1,i,i,i,i,i
O=C(CSc1nnc(-c2ccccc2)o1)c1ccc2c(c1)OCCO2,i,i,i,i,-6*
CC(C)c1cc(CNC(=O)CC2C(=O)NCCN2CC2CCCCC2)on1 (centres undefined),i,i,i,i,i
Cc1cc(=O)oc2cc(OCC(=O)OCC(=O)N3CCC(C)CC3)ccc12,i,i,i,i,i
CCCOP(=O)(c1ccc(N(C)C)cc1)C(O)c1ccc(Cl)cc1Cl (centres undefined),i,i,10*,i,i
COc1ccc2[nH]cc(CCNC(=O)Nc3ccccc3C)c2c1,i,i,i,i,i
CCCOc1ccc(C(=O)NNC(=S)NC(=O)c2ccccc2)cc1,i,i,i,167*,i
COc1ccc(CC2(CO)CCN(C/C=C/c3ccccc3OC)CC2)cc1,i,i,i,i,-6*
CCCCN1C2=NC(c3ccccc3)CN2c2ccccc21 (centres undefined),i,i,i,i,-6*
Cc1cc2cc(CNC(=O)Nc3ccccc3)ccc2[nH]1,i,i,i,i,i
SMILES,TRPC6 inh,TRPC6 activator,TRPC4 PAM,TRPC4 act,TRPC4 inh
COc1ccc(-c2nn(-c3ccccc3)cc2CNCc2cccnc2)c(F)c1,i,i,i,103*,i
Cc1cc(CNCc2cn(C)nc2-c2ccc(Oc3ccccc3)cc2)on1,i,i,i,i,i
CCn1cnc2cc(NC(=O)c3ccc(C)cc3)ccc21,i,i,i,i,i
NNC(=O)c1[nH]c2ccc([N+](=O)[O-])cc2c1-c1ccccc1,i,i,i,i,-6*
CC1CCN(CCOCCOc2ccccc2-c2ccccc2)CC1,i,i,i,i,-6*
COc1cc(CN2CCNC(=O)C2CC(=O)NC2CCC2)cc(OC)c1 (centres undefined),i,i,i,i,i
OCC1(Cc2ccc(Cl)cc2)CCN(Cc2ccccc2F)CC1,i,i,i,i,-6*
CC1CCc2nc(NC(=O)CN3CCN(Cc4ccc5c(c4)OCO5)CC3)sc2C1 (centres undefined),i,i,i,i,-6*
CN(C)C(CNC(=O)c1oc2ccccc2c1CSc1ncn[nH]1)c1ccco1 (centres undefined),i,i,i,i,-7*
CCCCN(C(=O)C1CCCC1)C1CCS(=O)(=O)C1 (centres undefined),i,i,i,i,i
CCc1cccc(OCC(=O)Nc2c[nH]c(=O)[nH]c2=O)c1,i,i,i,i,i
COc1ccc(-c2csc(N(CCCN(C)C)C(=O)c3ccc(F)cc3)n2)cc1,i,i,i,i,i
COCCCN1CC(=O)N2C(c3ccccc3)c3[nH]c4ccccc4c3C[C@H]2C1=O (some centres undefined),i,i,i,i,i
CN(C)CCNC(=O)c1scc2c1CCCC2,i,i,i,142*,i
CC(=O)NS(=O)(=O)c1ccc(NC(=O)CCC(=O)Oc2ccc(C)cc2)cc1,i,i,11*,i,i
CN1CCc2c(sc(NC(=O)c3ccc(S(=O)(=O)N4CCCC4)cc3)c2C(N)=O)C1,-6*,i,i,i,i
COc1cc(NC(C)CCCN)c2ncccc2c1 (centres undefined),i,i,i,181*,i
Cc1cc(Cl)ccc1Oc1ncnc2oc(-c3ccccc3)cc12,i,i,i,i,i
CO/N=C/c1ccc(N2CCN(C(=O)c3ccc(F)cc3)CC2)c([N+](=O)[O-])c1,i,i,i,i,i
Cc1cccc2c1-c1sc(C(=O)NCCCN3CCCC(C)C3)cc1CO2 (centres undefined),i,i,i,48*,i
Cc1csc(SCC(=O)Nc2oc(C)c3c(C)n[nH]c(=O)c23)n1,i,i,i,i,i
Cc1cccn2c(=O)c3cc(C(=O)NC4CCCCC4)c(=N)n(CCN4CCOCC4)c3nc12,i,i,i,i,i
C=CCNC(=O)c1scc2c1CCCC2,i,i,i,i,i
